Source: paper PMC11040122 (Heliyon, 2024)

Test system: Sf9 cells
Assay: In vitro toxicity / cell growth inhibition rate
Assay type: cell-based, Spodoptera frugiperda
Conditions: MTT assay, 72 h of treatment
How it was run: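 Sf9 cells (2 × 10^4 cells/mL) in Grace's medium with 10 % FBS, exposed in triplicate to test compound (0.5–100 μM, from DMSO stocks); DMSO negative control. Incubated at 30 °C, humidified, no CO2, for 3–5 days until control wells near confluent. MTT (5 mg/mL) added for 4 h at 30 °C, formazan dissolved in DMSO, A570 read. IR = (1 − At/Ac) × 100; mean ± SD.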

SMILES | %IR At 100 μM (percent inhibition of cell growth rate)
COc1c(O)cc2oc3cc(O)c(CC=C(C)C)c(O)c3c(=O)c2c1CC=C(C)C [Alpha-mangostin] | 52.18%

Test system: SlSCP-2
Assay: not given
Conditions: read-out: IC50 values reported for natural compounds; cited from earlier work

SMILES | IC50
CCCCC/C=C\C/C=C\C/C=C\C/C=C\CCCC(=O)O [arachidonate] | 18.1 µM
CCCCCCCCCCCCCCCCCC(=O)O [stearic acid] | 39.8 µM
CC(C)CCC[C@@H](C)[C@H]1CC[C@H]2[C@@H]3CC=C4C[C@@H](O)CC[C@]4(C)[C@H]3CC[C@]12C [cholesterol] | 50.1 µM
CCCCCCCCCCCCCCCC(=O)O [palmitic acid] | 59.1 µM
CCCCCCCC/C=C\CCCCCCCC(=O)O [oleic acid] | 24.4 µM
